{"source": "paper PMC9904295", "about": "(Drug Delivery, 2023)", "key": {"[1]": {"assay": "Pharmacokinetic study in rats, intravenous", "assay_type": "in vivo, Sprague-Dawley rats", "details": "i.v., 5 mg/kg in OXA", "in_short": "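Twelve Sprague-Dawley rats (half male) were split into two groups and given one i.v. dose equivalent to 5 mg/kg. The free drug was prepared in 5% glucose. Retro-orbital blood was taken at 0.083–24 h and centrifuged at 12,000 rpm for 5 min. Plasma drug was measured by UPLC-MS/MS and total Pt by ICP-MS. Non-compartmental analysis gave AUC, Cmax, t1/2, MRT and CL; mean ± SD, n = 6.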"}, "[2]": {"assay": "Toxicity evaluation after repeated dosing", "assay_type": "in vivo", "details": "ICR mice", "in_short": "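Male ICR mice (17–18 g) were randomised into six groups (n = 10), with 5% glucose as control. Test compound was given i.v. every 3 days for five doses at 7.5 or 10 mg/kg (free form) or 7.5, 10 or 15 mg/kg drug-equivalent (nanoparticle). At the end, organs were harvested for viscera index, whole blood was taken for routine counts, and serum TP, ALB, UREA and Cr were measured. Data are mean ± SD, Student's t test.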"}, "SW620 cells": {"system": "SW620 cells", "assay": "In vivo antitumor efficacy in xenograft tumor-bearing mice", "design": "species or system BALB/c nude mice", "details": "xenograft tumor-bearing nude mice, i.v. once a week", "in_short": "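Male BALB/c nude mice (18–20 g) were inoculated with 3 × 10^6 SW620 cells at the right third fat pad. At tumors of about 100–200 mm3 they were randomised into six groups, with 5% glucose as control. Test compound was given i.v. by tail vein once a week for 4 weeks at 5 or 10 mg/kg (free form) or 5, 10 or 20 mg/kg (nanoparticle). Tumor volume (L × W × W/2) and body weight were measured three times weekly, and RTV = V/V0. Tumors were weighed at the end; n = 6, mean ± SD, Student's t test.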"}, "[3]": {"details": "analyte total Pt (ICP-MS) in plasma"}}, "data": [{"smiles": "O=C1[O][Pt]2([NH][C@@H]3CCCC[C@H]3[NH]2)[O]C1=O", "note": "[OXA, oxaliplatin]", "values": [{"measurement": "AUC0-t", "setting": "[1]; analyte OXA in plasma", "value": "1.94 ± 0.39", "unit": "µg·h/mL"}, {"measurement": "AUC0-∞", "setting": "[1]; analyte OXA in plasma", "value": "2.03 ± 0.55", "unit": "µg·h/mL"}, {"measurement": "CL", "setting": "[1]; analyte OXA in plasma", "value": "2,580 ± 560 mL/h/kg"}, {"measurement": "Cmax", "setting": "[1]; analyte OXA in plasma", "value": "9.58 ± 1.42", "unit": "µg/mL"}, {"measurement": "T1/2", "setting": "[1]; analyte OXA in plasma", "value": "0.16 ± 0.07", "unit": "h"}, {"measurement": "Vz", "setting": "[1]; analyte OXA in plasma", "value": "567 ± 70", "unit": "mL/kg"}, {"measurement": "AUC0-t", "setting": "[1]; [3]", "value": "13.00 ± 3.44", "unit": "µg·h/mL"}, {"measurement": "AUC0-∞", "setting": "[1]; [3]", "value": "19.98 ± 5.65", "unit": "µg·h/mL"}, {"measurement": "CL", "setting": "[1]; [3]", "value": "127.98 ± 36.2", "unit": "mL/h/kg"}, {"measurement": "Cmax", "setting": "[1]; [3]", "value": "4.76 ± 0.68", "unit": "µg/mL"}, {"measurement": "T1/2", "setting": "[1]; [3]", "value": "17.52 ± 0.52", "unit": "h"}, {"measurement": "Vz", "setting": "[1]; [3]", "value": "3,220 ± 818 mL/kg"}, {"measurement": "UREA", "setting": "[2]; 10 mg/kg i.v. every 3 days for five times", "value": "significant decrease"}, {"measurement": "biochemical indexes (TP, ALB, UREA, Cr)", "setting": "[2]; i.v. every 3 days for five times, except UREA at 10 mg/kg", "value": "No significant change"}, {"measurement": "tumor growth inhibition, dose dependence", "setting": "SW620 cells", "value": "dose-dependent tumor growth inhibition"}]}]}
